Only some compounds are listed: those with a hit (about 1.3% of all), similar ones and a draw of the others.
Mdm2 ligase inh = Mdm2 E3 ligase (human) inhibition; cell-based MDM2 ubiquitination luciferase reporter, 2 h; 0 = plate control, 100 = twice control, blank-subtracted; 210,000 tested, 0.11% active; signal enhancement, % at 5 µM; Q00987;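 active = signal enhancement of 30% or more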;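 also: luminescence tracks abundance of the self-degrading MDM2-luciferase fusion protein; higher signal means inhibition of MDM2 E3 ligase activity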
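Timing – 2 h compound exposure at 37 °C · Assay system – mammalian cells stably expressing self-ubiquitinating, self-degrading MDM2 E3–luciferase fusion · Amount – 2000 cells seeded into each well · Measure – % luminescence enhancement versus blank-corrected plate control mean · Measured by – SteadyLite luminescence, 15 min reagent step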
Hck-Nef inh = human Hck-Nef kinase inhibition | P08631 | Recombinant Hck-YEEI plus Nef, Z-Lyte FRET kinase assay | inhibition, % at 20 µM | 220,000 tested, 0.68% active | AID 463187;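 active = Hck-Nef kinase inhibition above about 50%, limit read from the data; inactive = inhibition below that limit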;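 also: 0% = DMSO with Hck plus Nef and 100% = Hck alone without Nef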
Target sequence (P08631 whole entry, looked up): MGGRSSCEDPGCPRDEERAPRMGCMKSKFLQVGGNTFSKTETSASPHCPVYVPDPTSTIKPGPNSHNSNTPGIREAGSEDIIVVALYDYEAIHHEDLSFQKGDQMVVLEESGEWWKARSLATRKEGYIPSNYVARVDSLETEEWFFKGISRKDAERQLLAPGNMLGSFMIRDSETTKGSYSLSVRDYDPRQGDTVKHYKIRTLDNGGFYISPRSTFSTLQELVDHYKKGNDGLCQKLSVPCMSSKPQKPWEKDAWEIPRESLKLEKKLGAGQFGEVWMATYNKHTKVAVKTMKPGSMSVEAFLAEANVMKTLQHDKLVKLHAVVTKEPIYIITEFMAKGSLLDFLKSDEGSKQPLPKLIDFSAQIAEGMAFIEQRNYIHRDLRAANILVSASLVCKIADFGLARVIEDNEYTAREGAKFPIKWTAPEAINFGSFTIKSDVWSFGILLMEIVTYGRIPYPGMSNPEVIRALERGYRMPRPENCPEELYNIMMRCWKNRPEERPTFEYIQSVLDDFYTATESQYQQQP
PERK inhibitor = blocks human PERK kinase. CHO PERK-DD fusion, SEAP luminescence translation reporter. inhibition, % at 5.6 µM. 220,000 tested, 0.17% active;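 active = inhibition above the mean inhibition of all tested compounds plus 3 SD, set separately per screening campaign, cut at about 2.9% in these data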;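 also: PERK kinase domain activated by AP20187 dimerizer at 100 nM; 0% = DMSO with dimerizer and 100% = rapamycin at 8.4 µM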
Rad51 HR inh = Rad51 (human) homologous recombination inhibition; Q06609; hRad51 DNA strand exchange, fluorescence dequenching; 200,000 tested, 0.085% active; AID 1385; inhibition, % at 10 µM;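 active = inhibition above 40% at the single screening dose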;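 also: 0% = DMSO control wells and 100% = blanks with heterologous ssDNA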
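Read-out basis: percent inhibition relative to plate controls and blanks / Assay system: human Rad51 nucleoprotein filaments preassembled on unlabelled ssDNA / Timing: filaments 15 min 37 °C, then compound 30 min / Control set: per-plate controls and blanks / Technique: fluorescence dequenching at 485/520 nm / Compound: 10 µM final, single point / Also added: Fluorescein- and BHQ1-tagged 47-mer duplex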
PKD1 inh = PKD1 (human) kinase inhibition; 200,000 tested, 0.056% active; PKD1 kinase fluorescence polarization assay; inhibition, % (concentration not given with the values); Q15139; in the data active = inhibition above about 50%
H9c2 TAG inh = triacylglycerol accumulation inhibition; H9c2 cells, Nile Red lipid (TAG) fluorescence; cells loaded with 200 µM oleic acid; inhibition, % at 12.5 µM; 230,000 tested, 0.66% active; AID 651582;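 active = pattern-corrected inhibition of lipid staining of at least 50% with the nuclear-stain viability signal not falling by more than 50%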;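 also: 0% = DMSO wells and 100% = triacsin C control wells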
Active calls of the source: *.

How did Cc1ccccc1NC(=O)Nc1ccc2c(c1)OCO2 do in these assays?
H9c2 TAG inh: 5

Results for N#Cc1c(N)n(-c2cccc(O)c2)c2nc3ccccc3nc12 ?
Mdm2 ligase inh: -8; Hck-Nef inh: 72*; PERK inhibitor: 0; Rad51 HR inh: 9; H9c2 TAG inh: 6

Results for CC1CCCN(C(=O)c2ccc3c(c2NCCO)C(=O)c2ccccc2C3=O)C1 (stereo unspecified) ?
Mdm2 ligase inh: -10; Hck-Nef inh: 5; PERK inhibitor: -1; Rad51 HR inh: -2; PKD1 inh: -6; H9c2 TAG inh: 90*

Results for O=C(CSc1nnc(-c2ccccc2)n1-c1ccccc1)c1cccs1 ?
Mdm2 ligase inh: -6; Hck-Nef inh: 0; PERK inhibitor: -1; PKD1 inh: -11

What do the screens show for `COC(=O)CCCC1=CC2=CC(=O)C(C)(OC(=O)c3cccs3)C(=O)C2=CN1Cc1ccccc1` (stereo unspecified)?
Mdm2 ligase inh: -7; Hck-Nef inh: 6; Rad51 HR inh: 3; H9c2 TAG inh: -15

What do the screens show for `CN(C)CC/C=C1\c2ccccc2Sc2cc(F)c(Cl)cc21`?
H9c2 TAG inh: 62*

Results for Cc1c(C(=O)OCC(C)C)[nH]c2c1C(=O)CC(c1ccco1)C2 (stereo unspecified) ?
Mdm2 ligase inh: -14; Hck-Nef inh: 25; PERK inhibitor: 0; Rad51 HR inh: -2; PKD1 inh: 11

How did O=C(O)c1cc(-c2ccco2)nc2ccccc12 do in these assays?
Mdm2 ligase inh: -10; Hck-Nef inh: 10; PERK inhibitor: 0; Rad51 HR inh: 5; PKD1 inh: -16

What do the screens show for `O=C(Cn1ncc(Cl)c(Cl)c1=O)NC(=O)NC1CCCCC1`?
H9c2 TAG inh: 56*

How did COC(=O)Cc1c(C)c2ccc(OC(=O)c3ccco3)cc2oc1=O do in these assays?
Mdm2 ligase inh: -15; Hck-Nef inh: 102*; PERK inhibitor: 2; Rad51 HR inh: 3; PKD1 inh: -3; H9c2 TAG inh: 4

Results for O=C(NCCC1=CCCCC1)c1ccc(Cl)c(S(=O)(=O)N2CCCCC2)c1 ?
H9c2 TAG inh: -2

What do the screens show for `Cc1cc(C)nc(NC(=S)NC(=O)c2ccccc2F)n1`?
H9c2 TAG inh: -4

How did Cc1c(/C=N/Nc2nc3ccccc3[nH]2)c2ccccc2n1C do in these assays?
Mdm2 ligase inh: 1; Hck-Nef inh: 10; PERK inhibitor: -2; Rad51 HR inh: -5; H9c2 TAG inh: 62*

Results for CCCCCc1cc(=O)oc2c(C(CCN3CCCC(C)C3)c3ccc(N(C)C)cc3)c(OC)cc(OC)c12 (stereo unspecified) ?
Mdm2 ligase inh: -1; Hck-Nef inh: 16; Rad51 HR inh: 6; H9c2 TAG inh: 107*

What do the screens show for `Cc1cc(Br)cn2ccnc12`?
Mdm2 ligase inh: -35; Hck-Nef inh: 0; PERK inhibitor: 3.0*; PKD1 inh: 1

What do the screens show for `CN(C)Cc1ccccc1Sc1ccc2c(c1)CCCC2`?
H9c2 TAG inh: 4

How did O=C(CSc1nc(O)cc(=O)n1-c1ccc(Cl)c(Cl)c1)Nc1ccc(Cl)cc1Cl do in these assays?
H9c2 TAG inh: -5

How did O=C(CCCC(=O)N/N=C/c1ccccc1C(=O)O)N/N=C/c1ccccc1C(=O)O do in these assays?
Mdm2 ligase inh: -12; Hck-Nef inh: -5; PERK inhibitor: 3.5*; H9c2 TAG inh: -2

Results for COc1ccc(S(=O)(=O)N2C(=O)/C(=C3\SC(N)=NC3=O)c3ccccc32)cc1 ?
Mdm2 ligase inh: -9; Hck-Nef inh: 14; PERK inhibitor: 1; Rad51 HR inh: 20; H9c2 TAG inh: 5

Results for O=C(COc1cccc2ccccc12)N/N=C/c1ccccc1OCc1ccc(C(=O)O)cc1 ?
Mdm2 ligase inh: -9; Hck-Nef inh: 18; PERK inhibitor: 0; Rad51 HR inh: 11; PKD1 inh: 0; H9c2 TAG inh: 15

Results for CN(C)C1(CNC(=O)C2CCN(S(=O)(=O)c3cccc(C(F)(F)F)c3)CC2)CCCCC1 ?
H9c2 TAG inh: -1

Results for CCCOC(=O)CCCN1C(=O)/C(=C2\SC(=S)N(CCCC(=O)OCCC)C2=O)SC1=S ?
Mdm2 ligase inh: -7; Hck-Nef inh: 29; PERK inhibitor: 3.4*; H9c2 TAG inh: -2

Results for COc1ccc(CCn2c(O)cc3nn(-c4nc5ccccc5s4)c(=O)c-3c2C)cc1 ?
Mdm2 ligase inh: -9; Hck-Nef inh: 68*; PERK inhibitor: 0; H9c2 TAG inh: 4

What do the screens show for `c1ccc(CNc2nc(NCC3CC3)nc3cc(-c4ccccc4)sc23)cc1`?
H9c2 TAG inh: 21

Results for CC[C@@H]1C=C(C)C[C@H](C)C[C@H](OC)[C@H]2O[C@@](O)(C(=O)C(=O)N3CCCC[C@H]3C(=O)O[C@H](/C(C)=C/[C@@H]3CC[C@@H](O)[C@H](OC)C3)[C@H](C)[C@@H](O)CC1=O)[C@H](C)C[C@@H]2OC ?
Mdm2 ligase inh: 13; Hck-Nef inh: -6; PERK inhibitor: 95*; Rad51 HR inh: -3; PKD1 inh: -9

Results for CCC(=O)Nc1ccc(C(=O)Cn2ncc(Cl)c(Cl)c2=O)cc1 ?
Mdm2 ligase inh: -4; Hck-Nef inh: 41; PERK inhibitor: 0; H9c2 TAG inh: 61*

How did N=c1c(C(=O)NCc2ccco2)cc2c(=O)n3ccccc3nc2n1CC1CCCO1 (stereo unspecified) do in these assays?
Hck-Nef inh: 47; PERK inhibitor: 0; Rad51 HR inh: -7; PKD1 inh: -2; H9c2 TAG inh: 5

What do the screens show for `COc1ccccc1NC(=O)c1ccc(NC(=O)CSc2ncn[nH]2)cc1`?
Mdm2 ligase inh: 11; Hck-Nef inh: 6; PERK inhibitor: 1; PKD1 inh: -5

Results for Cc1ccc(S(=O)(=O)NC(C(=O)Oc2ccc3c(C)c(Cl)c(=O)oc3c2)c2ccccc2)cc1 (stereo unspecified) ?
Hck-Nef inh: 88*; PERK inhibitor: 0; PKD1 inh: -4

What do the screens show for `O=C(c1ccccc1)c1ccc2nc(-c3ccc(NC(=O)c4ccccc4F)cc3)[nH]c2c1`?
Mdm2 ligase inh: -1; Hck-Nef inh: 19; PERK inhibitor: 0; Rad51 HR inh: -2; PKD1 inh: -6; H9c2 TAG inh: 58*
